Laboratory results from PMC3806060 (Journal of medicinal chemistry, 2013).

Key:
[1] = cited from earlier work
[2] = tested on: H146 small-cell lung cancer xenograft; settings: 25 mg/kg, i.v., 5 days per week for 2 weeks; cited from earlier work
[3] = tested on: H146 small-cell lung cancer cell line; experiment: Cell growth inhibition assay; format: cell-based, Human
Bcl-xL [4] = molecular target: T1, Bcl-xL (Homo sapiens, UniProt Q07817); settings: read-out: Ki, binding to Bcl-xL; cited from earlier work
T1 sequence (Q07817 whole entry): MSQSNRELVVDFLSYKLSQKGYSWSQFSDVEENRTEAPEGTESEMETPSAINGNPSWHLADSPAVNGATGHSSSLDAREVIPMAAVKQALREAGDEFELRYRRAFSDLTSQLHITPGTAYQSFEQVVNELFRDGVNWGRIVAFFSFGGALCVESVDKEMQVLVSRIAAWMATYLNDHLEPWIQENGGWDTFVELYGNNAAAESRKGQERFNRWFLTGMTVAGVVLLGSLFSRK

Bcl-2 [5] = molecular target: T2, Bcl-2 (Homo sapiens, UniProt P10415); settings: read-out: Ki, binding to Bcl-2; cited from earlier work
T2 sequence (P10415 whole entry): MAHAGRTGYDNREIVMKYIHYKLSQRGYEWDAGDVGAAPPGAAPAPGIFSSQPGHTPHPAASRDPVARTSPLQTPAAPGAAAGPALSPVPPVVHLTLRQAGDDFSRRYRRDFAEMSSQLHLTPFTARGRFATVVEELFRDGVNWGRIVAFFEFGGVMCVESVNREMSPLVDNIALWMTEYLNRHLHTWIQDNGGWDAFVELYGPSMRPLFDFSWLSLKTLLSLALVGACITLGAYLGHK

Bcl-2 [6] = molecular target: T2, Bcl-2; experiment: FP based competitive binding assay, Bcl-2; settings: versus 8
Bcl-xL [7] = molecular target: T1, Bcl-xL; experiment: FP based competitive binding assay, Bcl-xL; settings: versus 8
Outline: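 Competitive fluorescence-polarization assay for Bcl-xL: pre-incubated Bcl-xL (10 nM) and fluorescent probe (2 nM) with serial dilutions of test compound, room temperature, 2 h, gentle shaking. Millipolarization plotted against total compound concentration. IC50 obtained by nonlinear regression; Ki calculated from IC50.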

[8] = tested on: animal model of human cancer; settings: cited from earlier work

Structure (SMILES) | Chemical stability [1] | Antitumor activity in H146 xenograft model [2] | Times more potent than compound 4 in H146 cell growth inhibition ([3]; versus 4) | Ki (Bcl-xL [4]) | Ki (Bcl-2 [5]) | Times less potent than compound 8 in binding to Bcl-2 (Bcl-2 [6]) | Times less potent than compound 8 in H146 cell growth inhibition ([3]; versus 8) | Times less potent than compound 8 in binding to Bcl-xL (Bcl-xL [7]) | Tumor regression [8]
CCn1c(C)c(C(=O)O)c(-c2cccc(N3CCN(c4ccc(NS(=O)(=O)c5ccc(N[C@H](CCN(C)C)CSc6ccccc6)c([N+](=O)[O-])c5)cc4)CC3)c2)c1-c1ccc(Cl)cc1 [Compound 5] | excellent chemical stability | failed to achieve long-lasting tumor regression | 8 times | < 1 nM | < 1 nM | – | – | – | –
Cc1c(C(N)=O)c(-c2cccc(N3CCN(c4ccc(NS(=O)(=O)c5ccc(N[C@H](CCN(C)C)CSc6ccccc6)c([N+](=O)[O-])c5)cc4)CC3)c2)c(-c2ccc(Cl)cc2)n1C [Compound 9, (R)-5-(4-Chlorophenyl)-4-(3-(4-(4-(4-(4-(dimethylamino)-1-(phenylthio)butan-2-ylamino)-3-nitrophenylsulfonamido)phenyl)piperazin-1-yl)phenyl)-1,2-dimethyl-1H-pyrrole-3-carboxamide] | – | – | – | – | – | 4 times | 6 times | 2 times | –
CCn1c(C)c(C(=O)O)c(-c2cccc(N3CCN(c4ccc(NS(=O)(=O)c5ccc(N[C@H](CCN6CCC(O)CC6)CSc6ccccc6)c(S(=O)(=O)C(F)(F)F)c5)cc4)CC3)c2)c1-c1ccc(Cl)cc1 [Compound 6, BM-957] | – | – | – | < 1 nM | < 1 nM | – | – | – | achieved tumor regression
Cc1c(C(=O)O)c(-c2cccc(N3CCN(c4ccc(NS(=O)(=O)c5ccc(N[C@H](CCN(C)C)CSc6ccccc6)c([N+](=O)[O-])c5)cc4)CC3)c2)c(-c2ccc(Cl)cc2)n1C [Compound 4] | excellent chemical stability | – | – | < 1 nM | < 1 nM | – | – | – | –
